Assay results: ChEMBL document CHEMBL3351231, “Structure and antimicrobial activity of phloroglucinol derivatives from Achyrocline satureioides” (2015)
≈ marks a conversion by molar mass, not a printed value.

Experiments:
[1] = system: Nakaseomyces glabratus; assay: Antimicrobial activity against Candida glabrata ATCC 9984 after 24 hrs by broth microdilution method; assay type: functional; details: ATCC 9984, 24 h
[2] = system: Saccharomyces cerevisiae; assay: Antimicrobial activity against Saccharomyces cerevisiae BY4741 after 24 hrs by broth microdilution method; assay type: functional; details: BY4741, 24 h
[3] = system: Staphylococcus aureus; assay: Antimicrobial activity against methicillin-sensitive Staphylococcus aureus ATCC 25923 after 24 hrs by broth microdilution method; details: ATCC 25923, 24 h
[4] = system: Candida albicans; assay: Antimicrobial activity against Candida albicans […] after 24 hrs by broth microdilution method; assay type: functional
[5] = system: Escherichia coli; assay: Antimicrobial activity against Escherichia coli ATCC 35218 after 24 hrs by broth microdilution method; assay type: functional; details: ATCC 35218, 24 h
Procedure, shortened: (§1)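 Strains kept at −80 °C in BHI broth with 20% glycerol and revived on BHI at 37 °C overnight. NCCLS standard broth microdilution with 1:2 serial dilutions from 1 to 128 μM and an inoculum of 1 × 10⁵ CFU/mL. Ampicillin and kanamycin served as controls.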

[6] = system: Enterococcus faecalis; assay: Antimicrobial activity against Enterococcus faecalis ATCC 29212 after 24 hrs by broth microdilution method; assay type: functional; details: ATCC 29212, 24 h; procedure, shortened: as §1
[7] = system: Staphylococcus aureus; assay: Antimicrobial activity against methicillin-resistant and vancomycin-intermediate Staphylococcus aureus NRS402 after 24 hrs by broth microdilution method; assay type: functional; details: NRS402, 24 h
Procedure, shortened: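 Broth microdilution per NCCLS standard; strain stored at -80 °C in BHI broth with 20% glycerol, revived on BHI at 37 °C overnight. […] Ampicillin and kanamycin included as controls.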

Compound | MIC [1] | MIC [2] | MIC [3] | MIC [4] | MIC [5] | MIC [6] | MIC [7]
C=C(C)C(O)Cc1c(O)c(C(=O)C(C)CC)c(O)c2c1oc1c(C(=O)C(C)CC)c(O)c(CC=C(C)C)c(O)c12 (configuration not stated) [ACHYROFURAN] | > 128 µM | > 128 µM | < 1 µM | > 128 µM | > 128 µM | 2 µM (≈ 1.11 µg/mL) | < 1 µM
C=C(C)[C@@H]1Cc2c(O)c(Cc3c(O)c(C)c(CC)oc3=O)c(O)c(C(=O)[C@@H](C)CC)c2O1 | > 128 µM | > 128 µM | 32 µM (≈ 14.2 µg/mL) | > 128 µM | > 128 µM | 64 µM (≈ 28.3 µg/mL) | 64 µM (≈ 28.3 µg/mL)
CCc1oc(=O)c(Cc2c(O)c(C(=O)[C@@H](C)CC)c3c(c2O)C2OC2C(C)(C)O3)c(O)c1C (some centres not stated) | – | – | > 128 µM | – | > 128 µM | > 128 µM | > 128 µM
CC1(C)S[C@@H]2[C@H](NC(=O)[C@H](N)c3ccccc3)C(=O)N2[C@H]1C(=O)O [AMPICILLIN] | – | – | < 1 µM | – | > 128 µM | 8.8 µM (≈ 3.07 µg/mL) | 120 µM (≈ 41.9 µg/mL)
CCc1oc(=O)c(Cc2c(O)c3c(c(C(=O)[C@@H](C)CC)c2O)OC(C(C)(C)O)C3)c(O)c1C (some centres not stated) | – | – | > 128 µM | – | > 128 µM | > 128 µM | > 128 µM
CCc1oc(=O)c(Cc2c(OC(C)=O)c3c(c(C(=O)[C@@H](C)CC)c2OC(C)=O)OC(C)(C)C=C3)c(OC(C)=O)c1C | – | – | > 128 µM | – | > 128 µM | > 128 µM | > 128 µM
CCc1oc(=O)c(Cc2c(O)c(CCC(C)C)c(O)c(C(=O)[C@@H](C)CC)c2O)c(O)c1C | – | – | 4 µM (≈ 1.79 µg/mL) | – | > 128 µM | 32 µM (≈ 14.3 µg/mL) | 4 µM (≈ 1.79 µg/mL)
COc1c(-c2ccccc2)oc2c(OC)c(O)cc(O)c2c1=O [GNAPHALIIN] | > 128 µM | > 128 µM | > 128 µM | > 128 µM | > 128 µM | > 128 µM | > 128 µM
NC[C@H]1O[C@H](O[C@H]2[C@H](O)[C@@H](O[C@H]3O[C@H](CO)[C@@H](O)[C@H](N)[C@H]3O)[C@H](N)C[C@@H]2N)[C@H](O)[C@@H](O)[C@@H]1O [KANAMYCIN] | – | – | 2.8 µM (≈ 1.36 µg/mL) | – | > 128 µM | 360 µM (≈ 174 µg/mL) | 240 µM (≈ 116 µg/mL)
CCc1[nH]c(=O)c(Cc2c(O)c3c(c(C(=O)[C@@H](C)CC)c2O)OC(C)(C)C=C3)c(O)c1C | – | – | 32 µM (≈ 14.1 µg/mL) | – | > 128 µM | > 128 µM | 32 µM (≈ 14.1 µg/mL)
CCc1oc(=O)c(Cc2c(O)c(CC=C(C)C)c(O)c(C(=O)[C@@H](C)CC)c2O)c(O)c1C | > 128 µM | > 128 µM | 8 µM (≈ 3.56 µg/mL) | > 128 µM | > 128 µM | 64 µM (≈ 28.4 µg/mL) | 8 µM (≈ 3.56 µg/mL)
CCc1oc(OC)c(Cc2c(O)c3c(c(C(=O)[C@@H](C)CC)c2O)OC(C)(C)C=C3)c(=O)c1C | – | – | > 128 µM | – | > 128 µM | > 128 µM | > 128 µM
C=C(C)C(O)Cc1c(O)c(C(=O)[C@@H](C)CC)c2oc3c4c(c(C(=O)[C@@H](C)CC)c(O)c3c2c1O)OC(C)(C)C=C4 (some centres not stated) | > 128 µM | > 128 µM | 32 µM (≈ 17.6 µg/mL) | > 128 µM | > 128 µM | 64 µM (≈ 35.2 µg/mL) | 32 µM (≈ 17.6 µg/mL)
CCc1oc(=O)c(Cc2c(O)c3c(c(C(=O)[C@@H](C)CC)c2O)OC(C)(C)CC3)c(O)c1C | – | – | > 128 µM | – | > 128 µM | > 128 µM | > 128 µM
CCc1oc(OC)c(Cc2c(O)c(C(=O)[C@@H](C)CC)c3c(c2OC)C=CC(C)(C)O3)c(=O)c1C | – | – | > 128 µM | – | > 128 µM | > 128 µM | > 128 µM
CCc1oc(=O)c(Cc2c(O)c3c(c(C(=O)[C@@H](C)CC)c2O)OC(C)(C)C=C3)c(O)c1C | > 128 µM | > 128 µM | 64 µM (≈ 28.3 µg/mL) | > 128 µM | > 128 µM | > 128 µM | 64 µM (≈ 28.3 µg/mL)
CCc1oc(=O)c(Cc2c(O)c3c(c(C(=O)[C@@H](C)CC)c2O)OC(C)(C)[C@@H](O)C3)c(O)c1C | > 128 µM | > 128 µM | > 128 µM | > 128 µM | > 128 µM | > 128 µM | > 128 µM
CCc1oc(=O)c(Cc2c(O)c(C(=O)[C@@H](C)CC)c3c(c2OC)C=CC(C)(C)O3)c(OC)c1C | – | – | > 128 µM | – | > 128 µM | > 128 µM | > 128 µM
CCc1oc(=O)c(Cc2c(O)c3c(c(C(=O)[C@@H](C)CC)c2O)OC(C)(C)C(Br)=C3)c(O)c1C | – | – | 16 µM (≈ 8.34 µg/mL) | – | > 128 µM | > 128 µM | 8 µM (≈ 4.17 µg/mL)
